From PubChem
LANA-H2B inh – blocks KSHV LANA binding to histone H2A/H2B; cell-free LANA-H2A/H2B peptide, fluorescence polarization; inhibition, % (no concentration beside the values); 320,000 compounds, 0.6% hits; AID 2629; in the data active = inhibition mostly above about 10%, no sharp cut-off; inactive = mostly below about 6.7%
GPR7 antag – antagonists of human GPR7 (neuropeptides B/W receptor 1) | P48145 | GPR7-expressing cells, fluorescence antagonist assay | inhibition, % at 4.4 µM | 290,000 compounds, 1.1% hits | AID 1861; in the data active = inhibition above about 16%, passing the limit was not always enough;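 also: cells stimulated with the agonist NPW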
Target sequence (P48145 whole entry, looked up): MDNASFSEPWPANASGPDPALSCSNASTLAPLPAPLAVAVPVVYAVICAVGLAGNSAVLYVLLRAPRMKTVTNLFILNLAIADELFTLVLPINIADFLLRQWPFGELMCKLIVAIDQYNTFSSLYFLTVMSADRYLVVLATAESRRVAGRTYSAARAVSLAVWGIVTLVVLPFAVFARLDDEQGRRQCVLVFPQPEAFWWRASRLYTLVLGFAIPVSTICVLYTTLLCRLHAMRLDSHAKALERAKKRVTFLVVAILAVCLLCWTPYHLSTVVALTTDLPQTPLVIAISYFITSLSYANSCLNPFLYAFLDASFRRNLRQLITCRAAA
TRPML3 agonist – human mucolipin-3 channel agonism; Q8TDD5; HEK293 TRPML3-YFP, Fluo-8 calcium fluorescence; 100% = the carbachol control signal; activation, % at 3 µM; 220,000 compounds, 0.29% hits; AID 1448;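 active = activation above its plate's cutoff, the mean activation of the plate's test wells plus 3 SD, cut at about 12% in these data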
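system = HEK293 cells stably carrying human TRPML3-YFP | doses = one concentration, 3 µM nominal, 0.3% DMSO | timing = dye loading 1 h 37 °C then 30 min ambient, 125 s read | detection = Fluo-8 calcium dye fluorescence, ex 470-495, em 515-575 nm | benchmarks = high control carbachol 87 µM, low control DMSO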
TRPN1 ag – agonists of zebrafish TRPN1 channel | AID 1424 | 220,000 compounds, 0.18% hits | activation, % at 3 µM | HEK293 zebrafish TRPN1-YFP, Fluo-8 calcium fluorescence; 100% = response to 87 µM carbachol;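 active = activation above its plate's cutoff, the mean activation of test wells on that plate plus 3 SD, cut at about 19% in these data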
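Material: zebrafish TRPN1-YFP in HEK293 cells; Doses: single test compound dose, 3 µM nominal, 0.3% DMSO; Timing: dye loading 1 h at 37 °C, then 30 min room temperature; Technique: intracellular calcium fluorescence with Fluo-8; Benchmarks: high carbachol 87 µM, low DMSO alone.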
TAAR1 antagonist – antagonists of human TAAR1 | Q96RJ0 | CHO RD-HGA16 TAAR1, Fluo-8 calcium fluorescence, antagonist | inhibition, % at 3 µM | AID 624466 | 360,000 compounds, 1.5% hits;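 active = inhibition above a per-plate cutoff, the mean inhibition of test compounds on that plate plus 3 SD, cut at about 49% in these data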
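Assay system: RD-HGA16 CHO cells with stable hTAAR1 and Gα16 / Reagent: EC80 β-phenethylamine stimulus / Doses: 3 µM, single point / Timing: dye loading 75 min at 37 °C, then 30 min room temperature / Measured by: Fluo-8 intracellular calcium dye fluorescence, real-time kinetic reads / Controls: vehicle wells and EC80 agonist wells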
TAAR1 ag – agonists of human TAAR1; Q96RJ0; CHO RD-HGA16 TAAR1, Fluo-8 calcium fluorescence; vehicle wells 0%, saturating PEA agonist 100%; activation, % at 3 µM; 360,000 compounds, 0.99% hits; AID 624467;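 active = activation above the mean activation of all test compounds in the run plus 3 SD, cut at about 38% in these data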
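Benchmarks: low control DMSO, high control PEA (EC100); System: CHO RD-HGA16 cells carrying human TAAR1 plus Gα16; Detection: Fluo-8 fluorescence, 5 s baseline then 140 s kinetic read; Schedule: 17-24 h plating, Fluo-8 75 min 37 °C, 30 min RT; Read-out basis: % activation from peak over basal fluorescence ratio, DMSO-to-PEA scaled.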
nonsel antag count – nonselective antagonism, TAAR1 counter-screen | inhibition, % at 3 µM | 2,400 compounds, 77% hits | AID 651780 | counterscreen cell line, calcium fluorescence, antagonist mode | shares compounds with TAAR1 antagonist; in the data active = inhibition above about 22%;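 also: CHO-Ga16 host cells stimulated with ATP at an EC80 level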
TAAR1 antag conf – human TAAR1 antagonism, confirmed; shares compounds with TAAR1 antagonist; TAAR1-expressing cells, fluorescence antagonist read-out; inhibition, % at 3 µM; 2,400 compounds, 40% hits; AID 651785; in the data active = inhibition above about 49%;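 also: CHO-Ga16 host cells challenged with agonist PEA near its EC80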
Ga16 ag counter – counter-screen for TAAR1 antagonists: nonselective Ga16 agonists | shares compounds with TAAR1 antagonist | Ga16-expressing cells, calcium fluorescence, agonist counterscreen | activation, % at 3 µM | 2,400 compounds, 18% hits | AID 651953; in the data active = activation above about 12%
TAAR1 ag counter – TAAR1 agonism, antagonist counter-screen | 2,400 compounds, 2% hits | hTAAR1 cell line, fluorescence activation, agonist mode | activation, % at 3 µM | shares compounds with TAAR1 antagonist; in the data active = activation above about 37%;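 also: CHO cells stably expressing TAAR1 with calcium dye readout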
A number is an active result; - = inactive; . = no result given. This is a sample that favours compounds with a hit; in the whole collection about 3.4% have one here.

SMILES	LANA-H2B inh	GPR7 antag	TRPML3 agonist	TRPN1 ag	TAAR1 antagonist	TAAR1 ag	nonsel antag count	TAAR1 antag conf	Ga16 ag counter	TAAR1 ag counter
COc1ccc(/C=N/NC(=O)c2cccc(NC(=O)c3ccc(Cl)cc3)c2)c(OC)c1	-	-	-	-	57	-	29	-	-	-
NS(=O)(=O)c1ccc(CCNCc2ccccc2OCc2ccc(Cl)cc2)cc1	-	-	.	.	-	-	.	.	.	.
COc1ccc(CCC(=O)NCCS(=O)(=O)N2CCN(c3ccc(OC)cc3)CC2)cc1	-	-	.	.	62	-	29	54	15	-
S=C(Nc1ccccc1)NC1CCN(Cc2ccccc2)CC1	-	-	-	-	-	-	.	.	.	.
O=C(/C=C/c1cn(-c2ccccc2)nc1-c1cccs1)NCCN1CCOCC1	-	-	-	-	53	-	28	-	-	-
CC1CCCN(c2cccc3c2S(=O)(=O)N(Cc2cccc(F)c2)[C@@H](C)[C@H](c2ccccc2)O3)C1 (some centres undefined)	.	.	.	.	-	-	.	.	.	.
NC(=O)c1cccc(-c2coc3c(C(=O)NCCc4ccccc4)cccc23)c1	.	.	.	.	64	-	36	-	-	-
O=C(c1ccc(C(F)(F)F)cc1)N1CCC(=O)N(C(COCc2ccccc2)Cc2ccccc2)CC1 (centres undefined)	-	-	-	-	-	-	.	.	.	.
Cc1cc(-c2nc3cccnc3s2)ccc1NS(=O)(=O)c1cccs1	-	-	-	-	63	-	-	-	-	-
O=C(N/N=C/c1ccc(OC(=O)c2ccccc2Br)cc1)c1ccccn1	-	-	.	.	52	-	30	-	-	-
Cc1cccc(C)c1NC(=O)C1(C)CSCC(=O)N1CCc1ccccc1F (centres undefined)	.	.	.	.	-	-	.	.	.	.
O=C(c1ccc(N2CN(C(=O)c3ccco3)c3nc4ccccc4nc32)cc1)N1CCOCC1	-	-	-	-	53	-	-	-	-	-
O=C(N=Nc1c(O)n(Cc2ccccc2)c2ccccc12)c1ccc(O)cc1	-	-	-	-	51	-	-	-	-	-
O=c1n(Cc2ccc(Cl)cc2)c2sc3c(c2c2ncnn12)CCCC3	-	-	-	-	66	-	-	-	-	-
CN(C(=O)[C@@H](Cc1ccccc1)NC(=O)[C@H]1O[C@@H](n2ccc(=O)[nH]c2=O)[C@H](O)[C@@H]1O)C1CCCCC1	.	.	.	.	-	-	.	.	.	.
COc1cccc(-c2csc(N3CCN(C(=S)Nc4cccc(Cl)c4)CC3)n2)c1	-	-	-	-	-	-	.	.	.	.
CCN(CC(=O)Nc1ccccc1C(F)(F)F)C(=O)c1ccc(NC(=O)c2cccs2)cc1	.	.	.	.	-	-	.	.	.	.
CC(=O)c1cccc(NC(=O)c2ccc(-c3ccccc3[N+](=O)[O-])o2)c1	-	-	-	-	62	-	24	-	18	-
CC1CN(c2ccc([N+](=O)[O-])c(NCCOc3ccccc3)c2)CC(C)N1 (centres undefined)	-	-	.	.	-	-	.	.	.	.
COC(=O)C1=C(C)N(C)C(=NCc2ccc3c(c2)OCO3)NC1c1cccc(C(F)(F)F)c1 (centres undefined)	.	.	.	.	-	-	.	.	.	.
CC(C)OC(=O)c1ccc(NC(=O)c2cncc(Br)c2)cc1	-	-	-	-	65	-	27	-	16	-
OC(COCc1ccccc1)Cn1cnc2ccccc21 (centres undefined)	-	-	-	-	-	-	.	.	.	.
O=C1CC2c3cc(Br)ccc3CCN2C(=O)CN1Cc1ccccc1 (centres undefined)	.	.	.	.	-	-	.	.	.	.
COc1ccc(CCn2c(C)cc3c(c2=O)C(c2ccc4c(c2)OCO4)C(C#N)=C(N)O3)cc1OC (centres undefined)	-	-	-	-	52.8	-	28.6	-	-	-
COc1ccc(CN(C)C[C@H]2Oc3c(NC(=O)Nc4ccccc4)cccc3C(=O)N([C@H](C)CO)C[C@@H]2C)cc1	-	.	.	.	61	-	25	-	-	-
